Data published in ChEMBL document CHEMBL5303300, “EUbOPEN Chemogenomics Library - Multiplex” (2023).
Where “and” joins values, the source holds several entries; their conditions need not be identical. Identical values can stand only once.

Experiments:
Format in all cases: toxicity, cell-based
[1] = system: Fibroblast; assay: Multiplex assay against human fibroblast; conditions: number of replicates 2
Summary of the method: (§1)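 With compound added, live cells were imaged on a CQ1 microscope at 37°C and 5% CO2; staining with Hoechst33342, BioTracker Green Microtubule Cytoskeleton Dye, MitoTracker Red and Annexin V Alexa Fluor 680 had been done at seeding. The CellPathfinder machine-learning gating scheme split cells into Hoechst high-intensity objects or normal cells, normal cells into healthy, pyknosed or fragmented nuclei, and pyknosed cells into mitotic or apoptotic. The tubulin, mitochondrial-mass and membrane-permeability phenotypes are per cents of healthy-nucleus cells.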

[2] = system: HEK-293T; assay: Multiplex assay against HEK293T; conditions: human, number of replicates 2; summary of the method: as §1
[3] = system: U2OS; assay: Multiplex assay against U2OS; conditions: human, number of replicates 2; summary of the method: as §1
[4] = 12 h, 1 µM, compound concentration 1 uM
[5] = 12 h, 10 µM, compound concentration 10 uM
[6] = 24 h, 1 µM, compound concentration 1 uM
[7] = 24 h, 10 µM, compound concentration 10 uM
[8] = 48 h, 1 µM, compound concentration 1 uM
[9] = 48 h, 10 µM, compound concentration 10 uM

SMILES: CN(C)C/C=C/C(=O)Nc1cc2c(Nc3ccc(F)c(Cl)c3)ncnc2cc1OC[C@@H]1CCCO1
- Population Apoptotic (%) [1, 4]: 31% and 30%
- Population Fragmented Nuclei (%) [1, 4]: 16% and 20%
- Population Healthy Nuclei (%) [1, 4]: 57% and 60%
- Population Hoechst High Intensity Objects (%) [1, 4]: 0%
- Population Membrane Permeable-Phenotype (%) [1, 4]: 14% and 13%
- Population Mitochondria Different-Phenotype (%) [1, 4]: 0% and 1%
- Population Mitotic Cells (%) [1, 4]: 68% and 69%
- Population Normal (%) [1, 4]: 99% and 100%
- Population Pyknosed Nuclei (%) [1, 4]: 26% and 18%
- Population Tubulin-Different-Phenotype (%) [1, 4]: 67% and 54%
- Total Cell Count [1, 4]: 169 and 229
- Population Apoptotic (%) [1, 5]: 40% and 32%
- Population Fragmented Nuclei (%) [1, 5]: 12% and 15%
- Population Healthy Nuclei (%) [1, 5]: 41% and 47%
- Population Hoechst High Intensity Objects (%) [1, 5]: 1% and 3%
- Population Membrane Permeable-Phenotype (%) [1, 5]: 46% and 40%
- Population Mitochondria Different-Phenotype (%) [1, 5]: 9% and 11%
- Population Mitotic Cells (%) [1, 5]: 59% and 67%
- Population Normal (%) [1, 5]: 98% and 96%
- Population Pyknosed Nuclei (%) [1, 5]: 46% and 36%
- Population Tubulin-Different-Phenotype (%) [1, 5]: 78% and 88%
- Total Cell Count [1, 5]: 181 and 317
- Population Apoptotic (%) [1, 6]: 50% and 67%
- Population Fragmented Nuclei (%) [1, 6]: 14% and 20%
- Population Healthy Nuclei (%) [1, 6]: 65% and 66%
- Population Hoechst High Intensity Objects (%) [1, 6]: 0%
- Population Membrane Permeable-Phenotype (%) [1, 6]: 6% and 8%
- Population Mitochondria Different-Phenotype (%) [1, 6]: 2% and 5%
- Population Mitotic Cells (%) [1, 6]: 50% and 32%
- Population Normal (%) [1, 6]: 99% and 100%
- Population Pyknosed Nuclei (%) [1, 6]: 19% and 13%
- Population Tubulin-Different-Phenotype (%) [1, 6]: 69% and 51%
- Total Cell Count [1, 6]: 155 and 235
- Population Apoptotic (%) [1, 7]: 68% and 65%
- Population Fragmented Nuclei (%) [1, 7]: 17% and 13%
- Population Healthy Nuclei (%) [1, 7]: 27% and 29%
- Population Hoechst High Intensity Objects (%) [1, 7]: 2% and 6%
- Population Membrane Permeable-Phenotype (%) [1, 7]: 27% and 28%
- Population Mitochondria Different-Phenotype (%) [1, 7]: 45% and 47%
- Population Mitotic Cells (%) [1, 7]: 31% and 34%
- Population Normal (%) [1, 7]: 97% and 93%
- Population Pyknosed Nuclei (%) [1, 7]: 54% and 56%
- Population Tubulin-Different-Phenotype (%) [1, 7]: 80% and 77%
- Total Cell Count [1, 7]: 147 and 216
- Population Apoptotic (%) [1, 8]: 72% and 80%
- Population Fragmented Nuclei (%) [1, 8]: 15% and 23%
- Population Healthy Nuclei (%) [1, 8]: 68% and 64%
- Population Hoechst High Intensity Objects (%) [1, 8]: 0% and 1%
- Population Membrane Permeable-Phenotype (%) [1, 8]: 5% and 3%
- Population Mitochondria Different-Phenotype (%) [1, 8]: 11% and 5%
- Population Mitotic Cells (%) [1, 8]: 28% and 20%
- Population Normal (%) [1, 8]: 100% and 98%
- Population Pyknosed Nuclei (%) [1, 8]: 15% and 11%
- Population Tubulin-Different-Phenotype (%) [1, 8]: 55% and 42%
- Total Cell Count [1, 8]: 157 and 217
- Population Apoptotic (%) [1, 9]: 89% and 84%
- Population Fragmented Nuclei (%) [1, 9]: 27% and 18%
- Population Healthy Nuclei (%) [1, 9]: 24% and 32%
- Population Hoechst High Intensity Objects (%) [1, 9]: 5% and 14%
- Population Membrane Permeable-Phenotype (%) [1, 9]: 36% and 40%
- Population Mitochondria Different-Phenotype (%) [1, 9]: 50% and 42%
- Population Mitotic Cells (%) [1, 9]: 10% and 15%
- Population Normal (%) [1, 9]: 94% and 85%
- Population Pyknosed Nuclei (%) [1, 9]: 47% and 48%
- Population Tubulin-Different-Phenotype (%) [1, 9]: 76%
- Total Cell Count [1, 9]: 128 and 187
- Population Apoptotic (%) [2, 4]: 39% and 48%
- Population Fragmented Nuclei (%) [2, 4]: 3% and 2%
- Population Healthy Nuclei (%) [2, 4]: 83% and 85%
- Population Hoechst High Intensity Objects (%) [2, 4]: 7% and 8%
- Population Membrane Permeable-Phenotype (%) [2, 4]: 4% and 5%
- Population Mitochondria Different-Phenotype (%) [2, 4]: 32% and 29%
- Population Mitotic Cells (%) [2, 4]: 60% and 51%
- Population Normal (%) [2, 4]: 92% and 91%
- Population Pyknosed Nuclei (%) [2, 4]: 13% and 12%
- Population Tubulin-Different-Phenotype (%) [2, 4]: 94% and 91%
- Total Cell Count [2, 4]: 593 and 650
- Population Apoptotic (%) [2, 5]: 72% and 76%
- Population Fragmented Nuclei (%) [2, 5]: 2% and 4%
- Population Healthy Nuclei (%) [2, 5]: 75% and 78%
- Population Hoechst High Intensity Objects (%) [2, 5]: 20% and 28%
- Population Membrane Permeable-Phenotype (%) [2, 5]: 2% and 4%
- Population Mitochondria Different-Phenotype (%) [2, 5]: 73% and 75%
- Population Mitotic Cells (%) [2, 5]: 27% and 23%
- Population Normal (%) [2, 5]: 79% and 71%
- Population Pyknosed Nuclei (%) [2, 5]: 21% and 17%
- Population Tubulin-Different-Phenotype (%) [2, 5]: 60% and 66%
- Total Cell Count [2, 5]: 256 and 344
- Population Apoptotic (%) [2, 6]: 57% and 51%
- Population Fragmented Nuclei (%) [2, 6]: 6% and 5%
- Population Healthy Nuclei (%) [2, 6]: 87% and 86%
- Population Hoechst High Intensity Objects (%) [2, 6]: 8%
- Population Membrane Permeable-Phenotype (%) [2, 6]: 4%
- Population Mitochondria Different-Phenotype (%) [2, 6]: 21% and 18%
- Population Mitotic Cells (%) [2, 6]: 42% and 48%
- Population Normal (%) [2, 6]: 91%
- Population Pyknosed Nuclei (%) [2, 6]: 6% and 8%
- Population Tubulin-Different-Phenotype (%) [2, 6]: 81% and 83%
- Total Cell Count [2, 6]: 811 and 859
- Population Apoptotic (%) [2, 7]: 89% and 76%
- Population Fragmented Nuclei (%) [2, 7]: 3% and 1%
- Population Healthy Nuclei (%) [2, 7]: 62% and 73%
- Population Hoechst High Intensity Objects (%) [2, 7]: 25% and 29%
- Population Membrane Permeable-Phenotype (%) [2, 7]: 7% and 0%
- Population Mitochondria Different-Phenotype (%) [2, 7]: 74% and 79%
- Population Mitotic Cells (%) [2, 7]: 10% and 23%
- Population Normal (%) [2, 7]: 74% and 70%
- Population Pyknosed Nuclei (%) [2, 7]: 33% and 24%
- Population Tubulin-Different-Phenotype (%) [2, 7]: 60% and 57%
- Total Cell Count [2, 7]: 303 and 369
- Population Apoptotic (%) [2, 8]: 32% and 29%
- Population Fragmented Nuclei (%) [2, 8]: 11% and 10%
- Population Healthy Nuclei (%) [2, 8]: 83% and 85%
- Population Hoechst High Intensity Objects (%) [2, 8]: 9% and 10%
- Population Membrane Permeable-Phenotype (%) [2, 8]: 7% and 5%
- Population Mitochondria Different-Phenotype (%) [2, 8]: 5% and 4%
- Population Mitotic Cells (%) [2, 8]: 67% and 70%
- Population Normal (%) [2, 8]: 90% and 89%
- Population Pyknosed Nuclei (%) [2, 8]: 4%
- Population Tubulin-Different-Phenotype (%) [2, 8]: 60% and 62%
- Total Cell Count [2, 8]: 1468 and 1438
- Population Apoptotic (%) [2, 9]: 87% and 89%
- Population Fragmented Nuclei (%) [2, 9]: 9% and 8%
- Population Healthy Nuclei (%) [2, 9]: 43% and 53%
- Population Hoechst High Intensity Objects (%) [2, 9]: 31% and 32%
- Population Membrane Permeable-Phenotype (%) [2, 9]: 4% and 1%
- Population Mitochondria Different-Phenotype (%) [2, 9]: 81% and 83%
- Population Mitotic Cells (%) [2, 9]: 12% and 10%
- Population Normal (%) [2, 9]: 68% and 67%
- Population Pyknosed Nuclei (%) [2, 9]: 47% and 38%
- Population Tubulin-Different-Phenotype (%) [2, 9]: 52% and 58%
- Total Cell Count [2, 9]: 355 and 410
- Population Apoptotic (%) [3, 4]: 66% and 86%
- Population Healthy Nuclei (%) [3, 4]: 40% and 79%
- Population Hoechst High Intensity Objects (%) [3, 4]: 0%
- Population Membrane Permeable-Phenotype (%) [3, 4]: 27% and 24%
- Population Mitochondria Different-Phenotype (%) [3, 4]: 9% and 22%
- Population Mitotic Cells (%) [3, 4]: 33% and 13%
- Population Normal (%) [3, 4]: 100%
- Population Pyknosed Nuclei (%) [3, 4]: 22% and 14%
- Population Tubulin-Different-Phenotype (%) [3, 4]: 63% and 53%
- Population Apoptotic (%) [3, 5]: 76% and 59%
- Population Healthy Nuclei (%) [3, 5]: 23% and 66%
- Population Hoechst High Intensity Objects (%) [3, 5]: 0%
- Population Membrane Permeable-Phenotype (%) [3, 5]: 66% and 25%
- Population Mitochondria Different-Phenotype (%) [3, 5]: 50% and 48%
- Population Mitotic Cells (%) [3, 5]: 23% and 40%
- Population Normal (%) [3, 5]: 100% and 99%
- Population Pyknosed Nuclei (%) [3, 5]: 50% and 25%
- Population Tubulin-Different-Phenotype (%) [3, 5]: 83% and 97%
- Population Apoptotic (%) [3, 6]: 71% and 77%
- Population Healthy Nuclei (%) [3, 6]: 42% and 74%
- Population Hoechst High Intensity Objects (%) [3, 6]: 0%
- Population Membrane Permeable-Phenotype (%) [3, 6]: 14% and 18%
- Population Mitochondria Different-Phenotype (%) [3, 6]: 21% and 36%
- Population Mitotic Cells (%) [3, 6]: 28% and 22%
- Population Normal (%) [3, 6]: 100% and 99%
- Population Pyknosed Nuclei (%) [3, 6]: 21% and 20%
- Population Tubulin-Different-Phenotype (%) [3, 6]: 35% and 48%
- Population Apoptotic (%) [3, 7]: 85% and 65%
- Population Hoechst High Intensity Objects (%) [3, 7]: 0% and 1%
- Population Membrane Permeable-Phenotype (%) [3, 7]: 100% and 35%
- Population Mitochondria Different-Phenotype (%) [3, 7]: 80% and 70%
- Population Mitotic Cells (%) [3, 7]: 14% and 34%
- Population Normal (%) [3, 7]: 100% and 98%
- Population Pyknosed Nuclei (%) [3, 7]: 46% and 37%
- Population Tubulin-Different-Phenotype (%) [3, 7]: 100% and 93%
- Population Apoptotic (%) [3, 8]: 66% and 88%
- Population Healthy Nuclei (%) [3, 8]: 39% and 76%
- Population Hoechst High Intensity Objects (%) [3, 8]: 0%
- Population Membrane Permeable-Phenotype (%) [3, 8]: 27% and 14%
- Population Mitochondria Different-Phenotype (%) [3, 8]: 45% and 26%
- Population Mitotic Cells (%) [3, 8]: 33% and 11%
- Population Normal (%) [3, 8]: 100%
- Population Pyknosed Nuclei (%) [3, 8]: 21% and 18%
- Population Tubulin-Different-Phenotype (%) [3, 8]: 63% and 40%
- Population Apoptotic (%) [3, 9]: 76% and 90%
- Population Hoechst High Intensity Objects (%) [3, 9]: 0% and 2%
- Population Membrane Permeable-Phenotype (%) [3, 9]: 100% and 50%
- Population Mitochondria Different-Phenotype (%) [3, 9]: 100% and 79%
- Population Mitotic Cells (%) [3, 9]: 23% and 10%
- Population Normal (%) [3, 9]: 100% and 97%
- Population Pyknosed Nuclei (%) [3, 9]: 43% and 56%
- Population Tubulin-Different-Phenotype (%) [3, 9]: 100% and 89%
